Entries after “also recorded” stand apart in the source; their conditions may differ.
How the values were obtained:
[1] = target: T1, PfAtg8-PfAtg3 interaction (Plasmodium falciparum, UniProt Q8IJK2, C119S/C122S/C32I); assay: MMV SPR competition assay; assay type: binding, P. falciparum; conditions: read-out: inhibition of the PfAtg8-PfAtg3 interaction in primary SPR screen
T1 sequence (Q8IJK2 1-124 C32I/C119S/C122S): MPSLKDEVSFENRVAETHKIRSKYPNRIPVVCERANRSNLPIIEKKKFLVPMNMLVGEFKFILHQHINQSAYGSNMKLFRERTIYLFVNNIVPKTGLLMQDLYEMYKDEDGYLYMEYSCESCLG
T1 sequence (C0H519 1-313 partner): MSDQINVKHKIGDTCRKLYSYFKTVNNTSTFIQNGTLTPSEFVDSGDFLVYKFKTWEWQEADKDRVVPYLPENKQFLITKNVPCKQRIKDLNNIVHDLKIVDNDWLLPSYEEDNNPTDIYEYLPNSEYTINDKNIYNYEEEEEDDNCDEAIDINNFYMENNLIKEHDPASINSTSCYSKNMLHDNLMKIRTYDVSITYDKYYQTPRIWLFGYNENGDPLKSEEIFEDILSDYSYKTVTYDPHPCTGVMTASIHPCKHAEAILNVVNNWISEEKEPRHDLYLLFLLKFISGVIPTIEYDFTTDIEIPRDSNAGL
Method in brief: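 MBP-PfAtg3 immobilized on a CM5 chip, with MBP on the reference flowcell. Test compound (final 5 μM) or DMSO was mixed with 300 nM His6-PfAtg8CM in PBS pH 7.4 with 0.01% P20, final DMSO 3%, and injected. Binding read as SPR response versus DMSO control. Surface regenerated with 2 M MgCl2 between injections.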

[2] = system: early liver stage parasites; conditions: cited from earlier work
PfAtg8^CM = target: T2, PfAtg8^CM (Plasmodium falciparum, UniProt Q8IJK2, C119S/C122S/C32I); assay: Direct binding of 1 to immobilized PfAtg8^CM by SPR; design: species or system P. falciparum
T2 sequence (Q8IJK2 1-124 C32I/C119S/C122S): T1 sequence (Q8IJK2 1-124 C32I/C119S/C122S)
Method in brief: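 SPR direct binding: His12-PfAtg8CM captured on a nickel-preconditioned NTA chip to 3000 RU. Two-fold dilution series of test compound (top 75 μM) injected at 40 μL/min in PBS pH 7.4 with 0.01% P20 and 3% DMSO. Double referencing with interspersed blanks; DMSO calibration curve; binding constants fitted.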

PfAtg8 = assay: Immunoblot analysis of PfAtg8 in P. falciparum blood stage; assay type: cell-based; conditions: for delipidation of PfAtg8 (immunoblot): 6 hours
human cell lines = conditions: ref PubChem AID: 660872, 685525, and 449705; cited from earlier work
P. falciparum 3D7 = assay: SYBR green I growth inhibition assay, blood stage; assay type: cell-based; conditions: Plasmodium falciparum, 3D7, read-out: IC50 in a third experiment
[3] = system: Plasmodium yoelii liver stage cultures; conditions: screening concentration 10 μM; ref PubChem AID: 602118 and 602156, 18, 19; cited from earlier work
[4] = system: P. falciparum blood stage; assay: Parasite morphology in blood smears; assay type: cell-based; conditions: treatment concentration and duration used in the study (50 μM, 5 h)
Method in brief: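 Asynchronous FCR3 blood-stage culture (25% parasitemia; 37 °C, 2% hematocrit, RPMI with 10% human serum, 3% CO2/5% O2) washed in serum-free starvation medium. Resuspended in complete medium with 50 μM test compound or DMSO, or in starvation medium with DMSO, for 5 h. Morphology viewed by light microscopy at 100× at harvest.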

[5] = system: P. falciparum 3D7-GFP liver stage; assay: In vitro infection of human hepatocytes; assay type: cell-based; conditions: for decrease in proportion of hepatocytes infected with P. falciparum 3D7-GFP (GFP+/PI−): 72 h post infection
HC-04 cells = assay: Viability of HC-04 cells; assay type: cell-based, human; conditions: 30 μM
PfAtg3 = target: T3, PfAtg3 (Plasmodium falciparum, UniProt C0H519); assay: Direct binding of protein to immobilized 8 by SPR; design: species or system P. falciparum; conditions: data not shown
T3 sequence (C0H519 1-313): T1 sequence (C0H519 1-313 partner)
Method in brief: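 Test compound captured on a neutravidin-coated SPR flowcell (130 RUs), with a control ligand on the reference flowcell (150 RUs). His6-PfAtg3 injected in duplicate in 10 mM HEPES pH 7.5, 150 mM NaCl, 0.05% P20. Regeneration after each cycle with 20 mM HEPES pH 7.4, 1% w/v SDS.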

O=C(Nc1nc(-c2ccccn2)cs1)c1ccccc1Br [Compound 3, 2-bromo-N-(4-pyridin-2-yl-1,3-thiazol-2-yl)benzamide]
inhibition at 5 µM [1]: ≥ 25%

Cn1cnc(N)c2ncnc1-2 [3-methyladenine]
effect on conversion of parasite into trophozoite form [2]: delay conversion of the parasite into its trophozoite form

CN(C)c1ccc(N2C(N)=NC(N)=NC2(C)C)cc1 [Compound 5, 1-[4-(dimethylamino)phenyl]-6,6-dimethyl-1,3,5-triazine-2,4-diamine]
inhibition at 5 µM [1]: ≥ 25%

Cc1ccc(Nc2nc(-c3ccccn3)cs2)cc1 [Compound 1, N-(4-methylphenyl)-4-pyridin-2-yl-1,3-thiazol-2-amine]
direct binding to PfAtg8^CM (SPR response) (PfAtg8^CM): dose-dependent increase in SPR response; also recorded: directly binds to PfAtg8
delipidation of PfAtg8 (immunoblot) (PfAtg8; 12.5 μM): dose-dependent increase in delipidation of PfAtg8
delipidation of PfAtg8 (immunoblot) (PfAtg8; 25 μM): unlipidated PfAtg8 is the predominant species
PfAtg8 protein levels (immunoblot) (PfAtg8; 50 μM (cytocidal, high levels), 5 h, FCR3): drastic increase in PfAtg8 protein levels
reported cytotoxicity in human cell lines (human cell lines): much lower than that of compounds 2 or 3
IC50 (P. falciparum 3D7): 3.3 µM
inhibition of P. yoelii liver stage [3]: ≤ 50%
parasite morphology [4]: parasite morphology appeared normal
inhibition at 5 µM [1]: ≥ 25%
intensity of GFP fluorescence in infected hepatocytes ([5]; 3 μM and 30 μM): dose-dependent reduction
decrease in proportion of hepatocytes infected with P. falciparum 3D7-GFP (GFP+/PI−) ([5]; 3 μM): but not with 3 μM
decrease in proportion of hepatocytes infected with P. falciparum 3D7-GFP (GFP+/PI−) ([5]; 30 μM): ~50%
cell death in HC-04 cells (HC-04 cells): did not observe cell death

O=C(CCCC[C@H]1SC[C@H]2NC(=O)N[C@H]21)NCCCCCC(=O)NNCc1ccc(C(=O)Nc2nc(-c3ccccn3)cs2)cc1 [Compound 8, 4-[[2-[6-[5-[(3aR,4R,6aS)-2-Oxo-1,3,3a,4,6,6a-hexahydrothieno[3,4-d]imidazol-4-yl]pentanoylamino]hexanoyl]hydrazinyl]methyl]-N-(4-pyridin-2-yl-1,3-thiazol-2-yl)benzamide]
binding of recombinant PfAtg3 to immobilized 8 (PfAtg3): did not bind

CSc1ccccc1C(=O)Nc1nc(-c2ccccn2)cs1 [Compound 2, 2-methylsulfanyl-N-(4-pyridin-2-yl-1,3-thiazol-2-yl)benzamide]
inhibition at 5 µM [1]: ≥ 25%

Brc1ccc(Nc2nc3ccccc3nc2Nc2ccc(Br)cc2)cc1 [Compound 6, 2-N,3-N-bis(4-bromophenyl)quinoxaline-2,3-diamine]
inhibition at 5 µM [1]: ≥ 25%

Cc1ccc(-c2cc3c(SCC(=O)Nc4cc(C(F)(F)F)ccc4Cl)nccn3n2)cc1 [Compound 4, N-[2-chloro-5-(trifluoromethyl)phenyl]-2-[2-(4-methylphenyl)pyrazolo[1,5-a]pyrazin-4-yl]sulfanylacetamide]
inhibition at 5 µM [1]: ≥ 25%

From article PMC4059259 (Journal of Medicinal Chemistry, 2014)
